Laboratory results as given in ChEMBL document CHEMBL3259569 (J Med Chem, 2014).
Activity calls are given as the source filed them. The rule behind the calls is not given here.

What was measured:
Histone deacetylase = assay: Inhibition of HDAC in human HeLa cell nuclear extract using Boc-Lys(Ac)-AMC as substrate after 30 mins by fluorimetric analysis; format: protein assay
KB = assay: Cytotoxicity against human KB cells by MTT assay; format: functional, cell-based
[1] = Cytotoxicity against human H460 cells by MTT assay; format: functional, cell-based; details: NCI-H460
Method in brief: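 Antiproliferative IC50 in H460 cells; mean ± SD of at least three independent experiments.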

PC-3 = assay: Cytotoxicity against human PC3 cells by MTT assay; format: functional, cell-based
HCT-116 [2] = assay: Cytotoxicity against human HCT116 cells by MTT assay; format: functional, cell-based
HCT-116 [3] = assay: Induction of apoptosis in human HCT116 cells assessed as increase in p53 protein level at 0.1 to 3 uM after 24 hrs by immunoblotting analysis; format: functional, cell-based
HCT-116 [4] = assay: Induction of apoptosis in human HCT116 cells assessed as accumulation at sub-G1 phase after 24 hrs by propidium iodide staining-based flow cytometric analysis; format: functional, cell-based
Method in brief: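 HCT116 cells treated with indicated concentrations for 24 h; DNA content analyzed by flow cytometry for cell cycle distribution and sub-G1 fraction; means of at least three independent experiments.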

HCT-116 [5] = assay: Induction of apoptosis in human HCT116 cells assessed as accumulation at sub-G1 phase at 1 uM by propidium iodide staining-based flow cytometric analysis; format: functional, cell-based; details: TDE = time-dependent effect
Method in brief: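 HCT116 cells exposed to 1 μM compound for varying time intervals; sub-G1 population quantified by flow cytometry.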

[6] = Oral bioavailability in ICR mouse at 10 mg/kg by LC-MS/MS analysis; format: ADME, organism-based; details: in vivo
A549 = assay: Cytotoxicity against human A549 cells by MTT assay; format: functional, cell-based
Histone deacetylase 1 = Histone deacetylase 1 (Homo sapiens, UniProt Q13547); assay: Inhibition of HDAC1 (unknown origin) using RHKK(Ac) (379 to 382) p53 peptide as substrate by fluorescence assay
Sequence of Histone deacetylase 1 (Q13547 whole entry): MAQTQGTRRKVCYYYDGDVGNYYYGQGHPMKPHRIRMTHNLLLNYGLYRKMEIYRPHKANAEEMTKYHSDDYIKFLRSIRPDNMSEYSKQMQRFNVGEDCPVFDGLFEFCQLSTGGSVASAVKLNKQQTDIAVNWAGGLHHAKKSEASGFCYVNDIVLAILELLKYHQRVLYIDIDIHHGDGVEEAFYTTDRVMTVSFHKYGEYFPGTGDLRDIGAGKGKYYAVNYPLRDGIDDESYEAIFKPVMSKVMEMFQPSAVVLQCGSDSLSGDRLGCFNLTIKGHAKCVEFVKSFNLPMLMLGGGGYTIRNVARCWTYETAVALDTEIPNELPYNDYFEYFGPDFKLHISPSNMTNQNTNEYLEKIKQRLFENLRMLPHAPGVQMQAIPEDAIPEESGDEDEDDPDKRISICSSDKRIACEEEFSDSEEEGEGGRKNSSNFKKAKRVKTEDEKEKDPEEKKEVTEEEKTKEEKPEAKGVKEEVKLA

[7] = molecular target: T1, Protein deacetylase HDAC6 (Homo sapiens, UniProt Q9UBN7); assay: Inhibition of HDAC6 (unknown origin) using RHKK(Ac) (379 to 382) p53 peptide as substrate by fluorescence assay
T1 sequence (Q9UBN7 whole entry): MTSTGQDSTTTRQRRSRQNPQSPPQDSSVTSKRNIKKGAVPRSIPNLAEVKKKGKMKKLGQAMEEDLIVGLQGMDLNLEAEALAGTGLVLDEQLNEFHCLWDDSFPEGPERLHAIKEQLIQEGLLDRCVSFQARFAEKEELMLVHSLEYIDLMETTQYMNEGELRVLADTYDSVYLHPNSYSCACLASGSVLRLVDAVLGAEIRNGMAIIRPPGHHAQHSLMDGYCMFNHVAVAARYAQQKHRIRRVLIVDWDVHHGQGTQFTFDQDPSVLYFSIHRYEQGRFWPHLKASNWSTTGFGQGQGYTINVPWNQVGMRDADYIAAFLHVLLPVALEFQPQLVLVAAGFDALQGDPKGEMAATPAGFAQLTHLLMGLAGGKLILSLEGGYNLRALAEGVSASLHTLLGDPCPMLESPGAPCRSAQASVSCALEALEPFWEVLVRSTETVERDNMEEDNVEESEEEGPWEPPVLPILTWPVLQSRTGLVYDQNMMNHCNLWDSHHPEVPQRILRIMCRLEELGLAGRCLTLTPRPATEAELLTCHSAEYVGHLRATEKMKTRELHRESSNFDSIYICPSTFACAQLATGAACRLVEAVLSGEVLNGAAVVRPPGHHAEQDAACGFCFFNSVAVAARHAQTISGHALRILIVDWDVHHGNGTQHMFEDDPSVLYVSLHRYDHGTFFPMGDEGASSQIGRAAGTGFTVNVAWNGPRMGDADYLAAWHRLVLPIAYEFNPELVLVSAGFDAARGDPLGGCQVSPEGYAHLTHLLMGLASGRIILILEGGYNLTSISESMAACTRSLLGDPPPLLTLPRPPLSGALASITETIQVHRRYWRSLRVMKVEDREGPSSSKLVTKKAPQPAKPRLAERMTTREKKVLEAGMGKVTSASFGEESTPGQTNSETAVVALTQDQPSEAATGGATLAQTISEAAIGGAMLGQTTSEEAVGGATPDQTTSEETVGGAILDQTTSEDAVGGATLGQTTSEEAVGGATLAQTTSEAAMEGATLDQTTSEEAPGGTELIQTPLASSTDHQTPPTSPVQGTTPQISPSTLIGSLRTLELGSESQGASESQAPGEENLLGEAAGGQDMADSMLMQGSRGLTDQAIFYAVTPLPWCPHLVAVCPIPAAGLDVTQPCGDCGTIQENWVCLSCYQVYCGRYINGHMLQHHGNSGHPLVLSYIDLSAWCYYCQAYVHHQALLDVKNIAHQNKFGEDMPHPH

Row | Compound | IC50 (Histone deacetylase) [nM] | bioavailability [6] [%] | IC50 (Histone deacetylase 1) [nM] | IC50 [7] [nM] | IC50 (KB) [nM] | IC50 [1] [nM] | IC50 (PC-3) [nM] | IC50 (HCT-116 [2]) [nM] | Activity (HCT-116 [3]) | Activity (HCT-116 [4]) | Activity (HCT-116 [5]) | IC50 (A549) [nM]
1 | O=C(/C=C/c1ccc(S(=O)(=O)n2ccc3cccnc32)cc1)NO | 240 | – | – | – | 870 | 910 | 1240 | 1010 | – | – | – | –
2 | O=C(CCCCCCC(=O)Nc1ccccc1)NO [VORINOSTAT] | – | 8.33 | – | – | – | 820 | – | – | inactive | Dose-dependent effect | tde | 1540
3 | O=C(/C=C/c1ccc(S(=O)(=O)n2ncc3ccccc32)cc1)NO | 500 | – | – | – | 1830 | 2790 | 3360 | 3340 | – | – | – | –
4 | O=C(/C=C/c1ccc(S(=O)(=O)n2ccc3ccncc32)cc1)NO | 560 | – | – | – | 1240 | 1670 | 1970 | 1920 | – | – | – | –
5 | O=C(/C=C/c1cccc(S(=O)(=O)n2ccc3ccccc32)c1)NO | 510 | – | – | – | 2920 | 3010 | 4010 | 2470 | – | – | – | –
6 | O=C(/C=C/c1cccc(S(=O)(=O)n2ccc3ccncc32)c1)NO | 480 | – | 4850 | 280 | 610 | 560 | 1110 | 1210 | – | – | – | –

Continued, in another order:

Row | IC50 (Histone deacetylase) [nM] | bioavailability [6] [%] | IC50 (Histone deacetylase 1) [nM] | IC50 [7] [nM] | Compound | IC50 (KB) [nM] | IC50 [1] [nM] | IC50 (PC-3) [nM] | IC50 (HCT-116 [2]) [nM] | Activity (HCT-116 [3]) | Activity (HCT-116 [4]) | Activity (HCT-116 [5]) | IC50 (A549) [nM]
7 | 600 | – | – | – | O=C(/C=C/c1cccc(S(=O)(=O)N2CCc3cccnc32)c1)NO | 1290 | 1820 | 4110 | 2040 | – | – | – | –
8 | 850 | – | – | – | O=C(/C=C/c1ccc(S(=O)(=O)N2CCc3cccnc32)cc1)NO | 1520 | 1980 | 3640 | 1730 | – | – | – | –
9 | 230 | – | – | – | O=C(/C=C/c1cccc(S(=O)(=O)n2ncc3ccccc32)c1)NO | 1260 | 1210 | 3210 | 1120 | – | – | – | –
